Assay outcomes as filed in PubChem BioAssay.
SIAE primary – blocks human sialic acid acetylesterase; 0.69% of 370,000 active; Q9HAT2; SIAE FP-Rh probe binding, fluorescence polarization; AID 1053197; inhibition, % at 9.66 µM;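 active means inhibition above a cutoff: mean of compounds within the control limits plus 3 SD of those, cut at about 17% in these data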
DDE Tn7 FP inh – DD(E)-Tn7 binding inhibition, primary FP screen. P02675. FP displacement of FITC-Tn7 peptide from fibrin DD(E); 0% = median of compound wells per plate. inhibition, % at 8.3 µM. 0.13% of 370,000 active. AID 720508;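 active means inhibition above the mean of compounds falling within the control limits plus 3 SD of them, cut at about 14% in these data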
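System: human fibrin DD(E); quantity: Fibrin-DD(E) at 2 µM final; also added: fluorescent Tn7 probe at 0.1 µM; compound dosing: single nominal test concentration of 8.3 µM per compound; schedule: 10 min preincubation, 3 h with tracer, room temperature; detection: fluorescence polarization of the labelled Tn7 tracer; repeats: one replicate per compound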
TCR CD3 inh – human TCR-CD3 binding inhibition; TAMRA-labeled TCR probe fluorescence, biochemical; inhibition, % at 9.4 µM; 0.37% of 360,000 active; AID 651800; in the data active means inhibition above about 19%;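 further: recombinant mutant TCR 2C K166C tagged with TAMRA read by polarization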
mABHD4 FP – ABHD4 (mouse) inhibition, primary FP screen. Q8VD66. inhibition, % at 8.92 µM. purified mABHD4, FP-Rh probe fluorescence polarization. 0.54% of 370,000 active. AID 720543;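 active means inhibition exceeding the mean over every tested compound plus 3 SD, cut at about 30% in these data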
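Doses – 8.92 µM, single dose · Material – wild-type mouse ABHD4 protein · Replication – single well per compound (singlicate) · Measure – percent inhibition of probe binding, normalized to plate controls · Schedule – 45 min compound pre-incubation plus 60 min probe step, 25 °C · Detection – fluorescence polarization with parallel and perpendicular emission, 525/598 nm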
DDE Tn6 FP inh – disrupts Tn6 cyclic peptide binding to fibrin D-Dimer-E complex | inhibition, % at 8.3 µM | AID 720509 | 0.21% of 370,000 active | Fibrin DD(E) TRITC-Tn6 fluorescence polarization displacement;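 active means inhibition above a per-campaign cutoff: mean of compounds within control limits plus 3 SD, cut at about 15% in these data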
HTRA1 inhibitor – blocks human HTRA1 serine peptidase. AID 504803. inhibition, % at 5.96 µM. Q92743. recombinant HTRA1, FP-rhodamine activity-based probe, fluorescence polarization. 0.5% of 340,000 active; in the data active means inhibition above about 36%
Target sequence (Q92743 whole entry, looked up): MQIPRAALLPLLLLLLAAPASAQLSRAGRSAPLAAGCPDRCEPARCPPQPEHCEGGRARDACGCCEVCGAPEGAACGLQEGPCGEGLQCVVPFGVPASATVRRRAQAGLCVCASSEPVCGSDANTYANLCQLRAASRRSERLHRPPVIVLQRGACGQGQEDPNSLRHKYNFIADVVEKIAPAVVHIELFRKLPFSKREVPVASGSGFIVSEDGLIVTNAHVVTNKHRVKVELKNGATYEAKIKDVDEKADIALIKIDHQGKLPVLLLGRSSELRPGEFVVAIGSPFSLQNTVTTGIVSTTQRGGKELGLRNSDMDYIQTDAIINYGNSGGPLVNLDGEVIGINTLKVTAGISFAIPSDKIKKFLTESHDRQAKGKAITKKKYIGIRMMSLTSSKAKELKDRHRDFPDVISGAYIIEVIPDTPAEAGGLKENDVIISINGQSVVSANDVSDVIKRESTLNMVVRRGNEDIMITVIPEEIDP
SIAE confirm – confirmation of human SIAE inhibitors | 13% of 2,300 active | shares compounds with SIAE primary | inhibition, % at 9.66 µM | SIAE FP-Rh activity-based probe, fluorescence polarization;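 active means mean inhibition of the replicates above the hit cutoff set in the primary screen, cut at about 17% in these data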;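 further: inhibitors lower polarization as more probe stays unbound to SIAE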
Hits are given with their value; . = inactive; / = no result shown. Compounds with a hit are over-represented: about 1.8% of the library has one in this group of screens.

SMILES	SIAE primary	DDE Tn7 FP inh	TCR CD3 inh	mABHD4 FP	DDE Tn6 FP inh	HTRA1 inhibitor	SIAE confirm
CCN1CCN(Cc2nc3ccc([N+](=O)[O-])cc3c(=O)n2-c2ccc(OC)cc2OC)CC1	19.1	.	.	.	.	.	.
O=C1OC(c2ccccc2)=NC12CC2c1ccc(Cl)cc1 (stereo not drawn)	23.2	.	.	.	.	.	70.1
O=C(CN(Cc1ccc(Br)cc1)S(=O)(=O)c1ccccc1)NCC1CCCO1 (stereo not drawn)	18	.	.	.	.	.	.
CC(C)(N[C@@H](Cc1c[nH]c2ccccc12)C(=O)NCC(c1ccccc1)c1ccccc1)C(=O)NC1CCCCC1	.	.	/	.	.	/	/
CN1CCC(=NNC(=O)CN(c2cccc([N+](=O)[O-])c2)S(=O)(=O)c2ccccc2)CC1	23	.	.	.	.	.	.
Cn1c(=O)oc2cc(S(=O)(=O)N3CCC(C(=O)N4CCN(c5ccccc5)CC4)CC3)ccc21	.	.	.	.	.	.	/
O=C(Nc1nc2ccccc2[nH]1)C12CC3CC(CC(C3)C1)C2	17.5	.	.	.	.	.	.
CCCCNC(=O)Nc1ccccc1C(=O)NCCC	.	.	.	.	.	.	/
CS(=O)(=O)N(CC(=O)NCCSCc1c(F)cccc1Cl)c1ccc2c(c1)OCO2	18	.	.	.	.	.	.
Cc1ccc(NS(=O)(=O)c2cccc(C(=O)NNC(=O)NC3CCCCC3)c2)c(C)c1	18	.	.	.	.	.	.
Cc1ccc(NC(=O)COC(=O)c2ccc3c(c2)OCCO3)cc1S(=O)(=O)N1CCOCC1	.	.	.	.	.	.	/
CC(C)Cn1c(-c2csc(C(C)C)c2)n[nH]c1=S	.	.	.	.	.	/	/
CN1c2ccccc2C2(C)CCCC3=Cc4cccc([N+](=O)[O-])c4OC312 (stereo not drawn)	.	.	.	.	.	.	/
CC(=O)NCCC(=O)Nc1cc(S(=O)(=O)Nc2ccc(Cl)cc2)ccc1N1CCCC1	18	.	.	.	.	.	.
COc1cc(CNc2ccc3[nH]c(=O)[nH]c3c2)cc(Br)c1OCc1ccccc1F	21.4	.	.	.	.	.	.
CCOC(=O)c1ccc(NC(=O)COc2ccccc2CNC2CCCC2)cc1	.	.	.	.	.	.	/
COc1ccc(/C=C/c2ccc3c(Br)ccc(O)c3n2)cc1	.	.	.	.	.	.	/
COc1cccc(-c2cc(CNC(=O)[C@H]3O[C@@H](n4cnc5c(N)ncnc54)[C@H](O)[C@@H]3O)no2)c1	20	.	.	.	.	/	25
CCCCc1cc(=O)oc2cc(C)cc(OCC(=O)Nc3cccnc3)c12	.	.	.	.	.	.	/
O=C(COC(=O)c1ccc[nH]c1=O)NC1CCCCCCC1	18	.	.	.	.	.	.
Nc1cc2c(cc1Cl)-c1ccc(Cl)cc1C2	.	.	.	.	.	/	/
CC(=O)Nc1ccc(CNc2nc(NC(C)C)nc3cc(-c4ccccc4)sc23)cc1	55	.	.	.	.	/	53
O=C1NC(=Nc2ccc3ccccc3c2)S/C1=C/c1ccco1	32	.	.	.	.	.	.
CN1c2ccccc2C2(C)CCCC3=Cc4cc([N+](=O)[O-])cc([N+](=O)[O-])c4OC312 (stereo not drawn)	52	.	.	.	.	.	.
N#CCCN(C(=O)COC(=O)CCc1ccccc1)c1ccccc1	.	.	.	.	.	.	/
SMILES	SIAE primary	DDE Tn7 FP inh	TCR CD3 inh	mABHD4 FP	DDE Tn6 FP inh	HTRA1 inhibitor	SIAE confirm
COc1cccc(CN2CCc3[nH]c(=S)[nH]c(=O)c3C2)c1	22	.	.	.	.	.	.
CCCCNC(=O)Nc1ccccc1C(=O)Nc1ccc(OC)cc1	50.2	.	.	.	.	.	.
Cc1ccc(C(=O)NCc2cccc(C(F)(F)F)c2)cc1S(=O)(=O)N1CCCCC1	25	.	.	.	.	.	.
Cc1ccc(-n2c([S-])c(C(=O)Nc3ccc(OC(F)F)cc3)[n+]3ccc(C(=O)NCCO)cc23)cc1C	17.5	.	.	.	.	.	.
CC(C)(C)c1ccc(-c2nnc(SCC(=O)Nc3ccc4c(c3)OCCO4)n2-c2ccc(Cl)cc2)cc1	.	.	/	.	.	/	/
COc1ccccc1NS(=O)(=O)c1cccc(NC(=O)Nc2ccccc2)c1	.	.	.	.	.	.	/
O=C1c2ccccc2-c2c1cccc2C(=O)N1CCN(C(=O)c2ccco2)CC1	.	.	.	.	.	.	/
Nn1c(SCC(=O)Nc2ccc(F)cc2)nnc1C1CCCCC1	.	.	.	.	.	.	/
Cc1ccc(-n2c(CNc3ccc(F)cc3)nnc2SCC(=O)NCc2ccco2)cc1	.	.	.	.	.	.	/
C=CCc1cc(OC)ccc1OCCOCCN1CCc2ccccc2C1	.	.	.	.	.	.	/
Nc1nnn(CC(=O)N/N=C/c2cn[nH]c2-c2ccccc2)n1	21	.	.	.	.	.	.
CCCCC(=O)NCCNC(=O)c1cc(OCC(F)(F)F)ccc1OCC(F)(F)F	26	.	.	.	.	.	.
COc1cc(CNC(C)c2ccccc2)cc(Br)c1OCc1ccccc1 (stereo not drawn)	.	.	.	.	.	.	/
COc1ccc(C(C)(C)C)cc1NC(=O)CCCn1c(=O)oc2ccccc21	76	.	.	.	.	.	.
CCN(CC)C(=O)c1ccc(C(CCOC(=O)Oc2ccccc2)c2ccc(OC)cc2)cc1 (stereo not drawn)	.	.	/	.	.	/	/
Cc1ccc(SCC(=O)OCC(=O)N(CCC#N)c2ccccc2)cc1C	29.4	.	.	.	.	.	.
CN(CC(=O)Nc1ccc(F)cc1)C(=O)Cc1ccsc1	.	.	.	.	.	.	/
CC1=NN(c2ccccc2)C(=O)/C1=C/C=C/c1ccccc1	.	.	.	.	.	.	/
COC(=O)[C@]12CCCCC=C1N(CCc1ccc(OC)c(OC)c1)C(=O)[C@H](CC(=O)N1CCN(C(=O)c3ccco3)CC1)C2	.	.	.	.	.	/	/
C=CCn1c(COc2ccccc2)nnc1SCC(=O)Nc1ccc(Oc2ccccc2)cc1	.	.	/	.	.	/	/
Fc1ccc(-c2cc(-c3nnc4sc(Cc5cccs5)nn34)[nH]n2)cc1	.	.	/	.	.	/	/
Cc1ccc(C(=O)NCCc2nnc3ccc(SCC(=O)Nc4ccccc4F)nn23)cc1	.	.	.	.	.	.	/
O=C1/C(=C/c2ccco2)CCc2ccccc21	.	.	.	.	.	.	/
S=C(NCC1CCCO1)Nc1ccccc1 (stereo not drawn)	21	.	.	.	.	.	.
COC(=O)CCCCCc1ccc(C(C)=O)s1	17.5	.	.	.	.	.	.
COCCn1c(C)cc(C2=NNC(=NC3CC3)SC2)c1C	25.0	.	.	.	.	.	.
